The values below come from ChEMBL document CHEMBL3352516, “Synthesis and biological evaluation of largazole analogues with modified surface recognition cap groups” (2014).

In general, inhibition refers to the drop in the measured response relative to a control, in per cent. For orientation: GI50 means the concentration at which growth is held to half of that of the control. High values mean less potent growth inhibition, low ones more potent growth inhibition.

The target of experiment [1] is Histone deacetylase 1 (Homo sapiens) (UniProt Q13547). The experiment is described as follows: Inhibition of human HDAC1 (unknown origin) at 1 uM using Fluor de Lys substrate fluorimetric assay. In a few lines:
(§1)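 Recombinant HDAC1 incubated 1 h with inhibitor (0–1 μM) and class I-specific Fluor de Lys substrate, then developer added and fluorescence read. Compound with substrate and developer but no enzyme served as interference control. Three experiments, each in triplicate.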

Experiment [2] addresses T1, Protein deacetylase HDAC6 (Homo sapiens) (UniProt Q9UBN7).
T1 sequence (whole entry): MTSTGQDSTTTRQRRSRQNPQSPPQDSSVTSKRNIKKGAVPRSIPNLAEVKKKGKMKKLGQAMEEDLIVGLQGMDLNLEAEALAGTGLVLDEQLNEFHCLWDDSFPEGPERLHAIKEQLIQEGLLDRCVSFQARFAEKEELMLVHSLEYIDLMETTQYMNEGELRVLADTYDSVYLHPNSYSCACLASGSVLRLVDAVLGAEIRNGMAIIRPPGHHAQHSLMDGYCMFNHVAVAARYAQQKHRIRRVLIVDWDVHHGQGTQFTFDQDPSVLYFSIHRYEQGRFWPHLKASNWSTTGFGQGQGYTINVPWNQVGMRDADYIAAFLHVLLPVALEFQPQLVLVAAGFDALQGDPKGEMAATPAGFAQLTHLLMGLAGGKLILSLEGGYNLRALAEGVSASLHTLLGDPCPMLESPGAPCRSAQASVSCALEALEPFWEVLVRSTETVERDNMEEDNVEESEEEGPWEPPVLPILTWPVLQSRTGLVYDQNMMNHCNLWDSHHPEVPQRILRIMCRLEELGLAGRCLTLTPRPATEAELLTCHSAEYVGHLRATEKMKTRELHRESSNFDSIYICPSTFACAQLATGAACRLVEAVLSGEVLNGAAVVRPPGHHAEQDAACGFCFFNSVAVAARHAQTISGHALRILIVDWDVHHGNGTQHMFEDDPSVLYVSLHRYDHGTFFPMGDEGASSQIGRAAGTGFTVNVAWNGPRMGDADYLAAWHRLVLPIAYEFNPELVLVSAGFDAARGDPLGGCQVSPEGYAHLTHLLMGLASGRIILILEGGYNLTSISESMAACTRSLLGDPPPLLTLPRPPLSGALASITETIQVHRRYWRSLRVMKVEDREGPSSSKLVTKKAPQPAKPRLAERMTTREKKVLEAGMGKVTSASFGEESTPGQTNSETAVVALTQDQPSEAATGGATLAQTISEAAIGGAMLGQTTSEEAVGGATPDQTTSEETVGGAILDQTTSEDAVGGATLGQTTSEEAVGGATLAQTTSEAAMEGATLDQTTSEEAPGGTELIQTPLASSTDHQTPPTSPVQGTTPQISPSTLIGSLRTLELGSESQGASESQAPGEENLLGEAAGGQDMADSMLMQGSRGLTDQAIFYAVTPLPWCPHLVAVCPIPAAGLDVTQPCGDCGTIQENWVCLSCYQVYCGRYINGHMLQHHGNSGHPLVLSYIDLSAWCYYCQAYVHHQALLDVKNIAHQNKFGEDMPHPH
The experiment is described as follows: Inhibition of human HDAC6 (unknown origin) at 0.01 to 5 uM using Fluor de Lys substrate fluorimetric assay. In a few lines: (§2)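 Recombinant HDAC6 incubated 1 h with inhibitor (0–5 μM) and class II-specific Fluor de Lys substrate, then developer added and fluorescence read. Compound with substrate and developer but no enzyme served as interference control. Three experiments, each in triplicate.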

Experiment [3] addresses T1, Protein deacetylase HDAC6 (Homo sapiens). Briefly: Inhibition of human HDAC6 (unknown origin) at 5 uM using Fluor de Lys substrate fluorimetric assay. The method in brief:
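Recombinant HDAC6 from a fluorimetric kit, with a substrate specific for class II activity. Enzyme, inhibitor (0–5 μM) and Fluor de Lys substrate incubated 1 h, then developer added before the fluorescence read. Compound-only controls without enzyme, with substrate and developer, checked for signal interference. Three independent experiments, each in triplicate.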

Experiment [4] concerns the target T2, Histone deacetylase (Homo sapiens) (UniProt Q13547+O15379+Q9UBN7+Q92769+Q9UQL6+Q8WUI4+Q9BY41+Q96DB2+P56524+Q9UKV0+Q969S8). Briefly: Inhibition of human HDAC in human HCT116 cells assessed as global histone H3 lysine-9 acetylation levels at 0.01 to 1 uM after 24 hrs by Western blotting method. The class given is cell-based. Conditions: HCT-116. The method in brief: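 HCT116 cells treated 24 h with 10 nM, 100 nM or 1 μM compound, or DMSO. Western blot probed with anti-acetyl-H3 primary antibody and β-actin as loading control. Detection by dye-conjugated secondary antibodies on an infrared scanner.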
A general note: Immunoblotting shows a protein as a band on a membrane.

Experiment [5] deals with Histone deacetylase 1 (Homo sapiens) (UniProt Q13547). Briefly: Inhibition of human HDAC1 (unknown origin) at 0.1 uM using Fluor de Lys substrate fluorimetric assay. In a few lines:
as §1

Experiment [6] has the same target. The experiment is described as follows: Inhibition of human HDAC1 (unknown origin) at 0.01 to 1 uM using Fluor de Lys substrate fluorimetric assay.
The target in experiment [7] is T2, Histone deacetylase (Homo sapiens). Conditions: HCT-116, 1 uM.
Experiment [8] deals with HCT-116. The experiment is described as follows: Growth inhibition of human HCT116 cells at 5 uM after 96 hrs by MTS assay. The class given is functional, cell-based. In a few lines:
(§3)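 HCT116 colorectal cells seeded at 3×10⁴ cells/well in quadruplicate, attached overnight, then medium replaced with compound-containing medium; 96 h at 37 °C, 5% CO₂. CellTiter 96 One Solution MTS added, 1.5 h at 37 °C, absorbance at 490 nm. Two experiments, each with 4 replicates, mean with SEM; GI50 taken from growth curves.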
A general note: Tetrazolium dyes change colour on reduction, which living cells bring about.

Experiment [9] has as its target T1, Protein deacetylase HDAC6 (Homo sapiens). Briefly: Inhibition of human HDAC6 (unknown origin) at 1 uM using Fluor de Lys substrate fluorimetric assay. The method in brief: as §2
Experiment [10] concerns HCT-116. Briefly: Inhibition of cell proliferation of human HCT116 cells at […] after 96 hrs by MTS assay. It counts as functional, cell-based. In a few lines: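 HCT116 colorectal cells seeded at 3×10⁴ cells/well in quadruplicate, left to attach overnight, then given fresh medium with compound for 96 h at 37 °C, 5% CO₂. MTS reagent added for 1.5 h, absorbance read at 490 nm. Mean of two experiments, each with 4 replicates.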

Experiment [11] is described as follows: Growth inhibition of human HCT116 cells after 96 hrs by MTS assay. It counts as functional. As to conditions: HCT-116, 96 h. In a few lines: as §3

SMILES strings stand for the structures. Calls of active or inactive are those of the source. The calls are words filed in the database; no cut-off is given here.

Histone deacetylase 1 (Homo sapiens), sequence (Q13547 whole entry): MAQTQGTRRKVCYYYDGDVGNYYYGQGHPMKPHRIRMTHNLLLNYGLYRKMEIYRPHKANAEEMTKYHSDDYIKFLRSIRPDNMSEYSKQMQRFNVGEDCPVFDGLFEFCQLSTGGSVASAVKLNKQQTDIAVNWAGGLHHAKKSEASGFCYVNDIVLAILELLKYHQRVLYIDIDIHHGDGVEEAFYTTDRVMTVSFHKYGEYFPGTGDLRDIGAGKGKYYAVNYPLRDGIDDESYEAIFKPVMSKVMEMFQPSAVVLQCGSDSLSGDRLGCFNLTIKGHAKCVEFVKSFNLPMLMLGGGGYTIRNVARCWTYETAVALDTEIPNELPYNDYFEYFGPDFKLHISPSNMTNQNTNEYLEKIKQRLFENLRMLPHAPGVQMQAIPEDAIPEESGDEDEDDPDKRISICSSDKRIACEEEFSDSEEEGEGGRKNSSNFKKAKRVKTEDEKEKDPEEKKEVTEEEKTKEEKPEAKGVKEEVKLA

As for `CCCCCCCC(=O)SCC/C=C/[C@@H]1CC(=O)NCc2nc(cs2)C2=N[C@@](C)(CS2)C(=O)N[C@@H](C(C)C)C(=O)O1`, the inhibition in experiment [1] is over 90%; in [3], 75%; in [5], 15%. For the same compound, the inhibition entry in [2], in experiment [4] and in experiment [6] was “Active” throughout.
`CCCCCCCC(=O)SCC/C=C/[C@@H]1CC(=O)NCc2nc(cs2)C2=N[C@](C)(CS2)C(=O)N[C@@H](C(C)C)C(=O)O1`: in experiment [7], the inhibition entry was “Active”. This compound showed an inhibition in experiment [1] of under 15%. Besides, the inhibition entry in experiment [4] was “inactive”. Further, in the experiment with HCT-116 [8], the “growth inhibition (GI)” value was “inactive”.
Compound `CCCCCCCC(=O)SCC/C=C/[C@@H]1CC(=O)NCc2nc(cs2)C2=N[C@@](C)(CS2)C(=O)N[C@H](Cc2cccc3ccccc23)C(=O)O1` registered an inhibition in [1] of under 15%. The inhibition entry in experiment [2] and in experiment [4] was “inactive” in each case. For the same compound, the “growth inhibition (GI)” value in the experiment with HCT-116 [8] was “inactive”.
With `CCCCCCCC(=O)SCC/C=C/[C@@H]1CC(=O)NCc2nc(cs2)C2=N[C@@](C)(CS2)C(=O)N[C@@H](Cc2cccc3ccccc23)C(=O)O1`, the inhibition in experiment [1] is over 90%; in [9], 50%; in experiment [3], 50%; in [5], 15%. Also, the inhibition result with HCT-116 [10] is “inactive”. The compound further returned a GI50 in experiment [11] of 56 nM. The inhibition result in experiment [4] and in experiment [6] was “Active” each time.
On to `C=CC[C@@H]1NC(=O)[C@]2(C)CSC(=N2)c2csc(n2)CNC(=O)C[C@@H](/C=C/CCSC(=O)CCCCCCC)OC1=O`, for which the inhibition in experiment [1] is over 90%; in experiment [9], 50%; in [3], 55%. The inhibition result (with HCT-116 [10]; in experiment [5]) was “inactive” in each case. Further, in [11], the GI50 was 10 nM. For the same compound, the inhibition entry in [4] and in experiment [6] was “Active” throughout.
